The record followed here is the array DNA melting data of Ke et al. (doi:10.1101/2024.01.08.574731).

A short description of data set [1]: melting temperature; fluorescence melt of hairpins on a sequencing array, two-state fit, raised by 9.35 °C to match UV melts. The following applies: sodium 0.088 M. Summed up: (§1)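 Folding enthalpy and melting temperature come from bootstrapped two-state fits to Cy3 fluorescence of library hairpins carrying annealed Cy3 and quencher oligos on a sequenced MiSeq flow cell. Imaging was done in 50 mM Na-HEPES pH 8.0, 25 mM NaCl, stepping by 2.5 °C up to 60 °C, and signals were normalised to pre-quench Cy3 and to control constructs. Results of four replicates were combined by inverse variance, and fitted temperatures were raised by 9.35 °C to match UV melts.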

Data set [2] is described as follows: folding enthalpy; higher = less favourable; fluorescence melt of hairpins on a sequencing array, two-state fit. As to conditions: sodium 0.088 M. Summed up:
as §1

With GATCTTAATAAGATC ((((((...)))))), in data set [1], the Tm was 39.8 °C. For the same sequence, the folding enthalpy in data set [2] is -24.4 kcal/mol.
In the same order, the values of GATCTTACACAAGATC ((((((....)))))) are 42.7 °C and -28.2 kcal/mol.
The corresponding values for GATCTTACCAAGATC ((((((...)))))) are 45.6 °C and -33 kcal/mol.
The corresponding values for GATCTTACGAAAGATC ((((((....)))))) are 39.4 °C and -26.4 kcal/mol.
Turning to GATCTTACGGAAGATC ((((((....)))))), the Tm in data set [1] was found to be 44.1 °C. For the same sequence, in data set [2], the folding enthalpy is -29.2 kcal/mol.
In the same order, the values of GATCTTACTAAGATC ((((((...)))))) are 42.6 °C and -34.4 kcal/mol.
As to GATCTTAGATAAGATC ((((((....)))))), in data set [1], the Tm amounted to 41.8 °C. Besides, the folding enthalpy in data set [2] is -42.7 kcal/mol.
The corresponding values for GATCTTAGCCAAGATC ((((((....)))))) are 43.1 °C and -32.2 kcal/mol.
In the same order, the values of GATCTTAGGTAAGATC ((((((....)))))) are 42.6 °C and -30.1 kcal/mol.
The corresponding values for GATCTTAGTGAAGATC ((((((....)))))) are 43.1 °C and -27.1 kcal/mol.
As to GATCTTATGCAAGATC ((((((....)))))), the Tm in data set [1] was found to be 43 °C. Besides, the folding enthalpy in data set [2] is -36.5 kcal/mol.
For GATCTTATGGAAGATC ((((((....)))))), the Tm in data set [1] came to 40.5 °C. In addition, the folding enthalpy in data set [2] is -29.2 kcal/mol.
The corresponding values for GATCTTATTTAAGATC ((((((....)))))) are 46.4 °C and -38.8 kcal/mol.
In the same order, the values of GATCTTCAACAAGATC ((((((....)))))) are 38.3 °C and -25.1 kcal/mol.
In the same order, the values of GATCTTCACAAAGATC ((((((....)))))) are 44.9 °C and -28.9 kcal/mol.
For the sequence GATCTTCAGGAAGATC ((((((....)))))), the Tm in data set [1] worked out at 46.8 °C. The folding enthalpy in data set [2] is -29 kcal/mol.
Take GATCTTCCAAAGATC ((((((...)))))): the Tm in data set [1] came to 43.2 °C. Also, in data set [2], the folding enthalpy was -27.4 kcal/mol.
Take GATCTTCCCAAAGATC ((((((....)))))): the Tm in data set [1] came out at 45.5 °C. Also, the folding enthalpy in data set [2] was -32.6 kcal/mol.
The corresponding values for GATCTTCCCAAGATC ((((((...)))))) are 45.8 °C and -37.6 kcal/mol.
The corresponding values for GATCTTCCCCAAGATC ((((((....)))))) are 41.6 °C and -35.2 kcal/mol.
With GATCTTCCGAAGATC ((((((...)))))), the Tm in data set [1] is 43 °C. Also, the folding enthalpy in data set [2] was -31.9 kcal/mol.
In the same order, the values of GATCTTCCTAAGATC ((((((...)))))) are 45.7 °C and -31.6 kcal/mol.
The corresponding values for GATCTTCGCTAAGATC ((((((....)))))) are 43 °C and -34.2 kcal/mol.
In the same order, the values of GATCTTCTAAAAGATC ((((((....)))))) are 42 °C and -30.2 kcal/mol.
Turning to GATCTTCTGGAAGATC ((((((....)))))), in data set [1], the Tm turned out to be 49.7 °C. For the same sequence, the folding enthalpy in data set [2] was -46.2 kcal/mol.
In the same order, the values of GATCTTCTTAAGATC ((((((...)))))) are 44.3 °C and -30.1 kcal/mol.
As to GATCTTGACGAAGATC ((((((....)))))), the Tm in data set [1] worked out at 46.1 °C. For the same sequence, in data set [2], the folding enthalpy is -26.5 kcal/mol.
In the same order, the values of GATCTTGAGAAGATC ((((((...)))))) are 39.6 °C and -19.9 kcal/mol.
The corresponding values for GATCTTGATAAAGATC ((((((....)))))) are 52.1 °C and -40.9 kcal/mol.
The corresponding values for GATCTTGCGAAAGATC ((((((....)))))) are 50.6 °C and -46.2 kcal/mol.
GATCTTGCTCAAGATC ((((((....)))))): in data set [1], the Tm amounted to 48.3 °C. In addition, the folding enthalpy in data set [2] is -39.4 kcal/mol.
The corresponding values for GATCTTGCTGAAGATC ((((((....)))))) are 43.2 °C and -31.4 kcal/mol.
In the same order, the values of GATCTTGGAAAAGATC ((((((....)))))) are 49 °C and -33 kcal/mol.
The corresponding values for GATCTTGGAAACAGGATC ((((.((....)).)))) are 39.1 °C and -28.6 kcal/mol.
Consider GATCTTGGCCAAGATC ((((((....)))))), for which the Tm in data set [1] came to 54.8 °C. In data set [2], the folding enthalpy was -57.1 kcal/mol.
In the same order, the values of GATCTTGGGAAAGATC ((((((....)))))) are 49.1 °C and -33.3 kcal/mol.
The corresponding values for GATCTTGGGGAAGATC ((((((....)))))) are 40.8 °C and -29.1 kcal/mol.
In the same order, the values of GATCTTGGTAAGATC ((((((...)))))) are 43.2 °C and -29 kcal/mol.
